# Published values gathered from unrelated publications.
# Lines come from different studies, so protocols differ.
Structure (SMILES),test system,conditions,quantity,value
Cc1ccc(C(=O)Nc2ccc(CN3CCN(C)CC3)c(C(F)(F)F)c2)cc1C#Cc1cnc2[nH]ncc2c1,"human, plasma","oral, 40 mg, single dose, healthy volunteers",Vd/F,5370 L
CNC(=O)n1ccc2cc(Oc3ccnc(NC(=O)c4ccc(C5CCN(CCO)CC5)cc4)c3)c(OCCOC)cc21,"human, plasma","oral, 35 mg, single dose, fed, healthy volunteers",Vd/F,14300 L
CCN1CCN(Cc2ccc(NC(=O)c3ccc(C)c(NC(=O)c4cncc(-c5cccs5)c4)c3)cc2C(F)(F)F)CC1,"mouse, plasma","intraperitoneal, 15 mg/kg, single dose",Cmax,0.582 µg/mL
C=CS(=O)(=O)c1ccc(Nc2nc(OCC3CCCCC3)c3nc[nH]c3n2)cc1,"male BALB/c mouse, plasma","intravenous, 20 mg/kg, single dose",Cmax,0.534 µg/mL
CC[C@H](C)CCCCC(=O)N[C@@H](CCN)C(=O)N[C@H](C(=O)N[C@@H](CCN)C(=O)N[C@H]1CCNC(=O)[C@H]([C@@H](C)O)NC(=O)[C@H](CCN)NC(=O)[C@H](CCN)NC(=O)[C@H](CC(C)C)NC(=O)[C@@H](Cc2ccccc2)NC(=O)[C@H](CCN)NC1=O)[C@@H](C)O,"human, plasma","intravenous, 0.75 mg/kg, single dose, infusion",Vd,20.2 L
Cl.[2H]C([2H])([2H])CC(=O)c1cnc(NC(=O)C2CC2)cc1Nc1cccc(-c2ncn(C([2H])([2H])[2H])n2)c1OC,"human, plasma","oral, 10 mg, multiple doses, once daily, fasted",Vd/F,167 L
NC(=S)NN=Cc1ncccc1N,"human, plasma",oral,Vd/F,223 L
Cn1cc(Nc2nc(N)nc(-c3cccc(-n4ccc5cc(C6CC6)cc(F)c5c4=O)c3CO)n2)cn1,"human, plasma","oral, 900 mg, single dose, fasted, suspension",Vd/F,212 L
CC(=O)O[C@@]12CO[C@@H]1C[C@H](O)[C@@]1(C)C(=O)[C@H](O)C3=C(C)[C@@H](OC(=O)[C@H](O)[C@@H](NC(=O)OC(C)(C)C)c4ccccc4)C[C@@](O)([C@@H](OC(=O)c4ccccc4)[C@H]21)C3(C)C,"male Kunming mouse, lung","oral, 20 mg/kg",Cmax,142 ng/g
